# Screening results from PubChem BioAssay.
# TRPN1 ag: agonists of zebrafish TRPN1 channel; activation, % at 3 µM; HEK293 zebrafish TRPN1-YFP, Fluo-8 calcium fluorescence; 100% = response to 87 µM carbachol; hit rate 0.18% among 220,000; AID 1424;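 active means activation above its plate's cutoff, the mean activation of test wells on that plate plus 3 SD, cut at about 19% in these data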;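 further: 0% = DMSO alone and 100% = 87 µM carbachol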
#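 Material: zebrafish TRPN1-YFP in HEK293 cells; Doses: single test compound dose, 3 µM nominal, 0.3% DMSO; Timing: dye loading 1 h at 37 °C, then 30 min room temperature; Technique: intracellular calcium fluorescence with Fluo-8; Benchmarks: high carbachol 87 µM, low DMSO alone.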
# TRPML3 agonist: human mucolipin-3 channel agonism. Q8TDD5. HEK293 TRPML3-YFP, Fluo-8 calcium fluorescence; 100% = the carbachol control signal. activation, % at 3 µM. hit rate 0.29% among 220,000;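 active means activation above its plate's cutoff, the mean activation of the plate's test wells plus 3 SD, cut at about 12% in these data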;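 further: 0% = DMSO only wells and 100% = carbachol wells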
#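 Test system – HEK293 line with stable expression of human TRPML3-YFP channel · Control set – carbachol 87 µM final as high control (100%), DMSO as low control (0%) · Signal – Fluo-8 calcium dye fluorescence, ex 470-495, em 515-575 nm · Incubation – 1-h 37 °C dye load, 5-s basal, 120-s post-compound reads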
# CRFBP-R2 agonist: CRF-BP/CRF-R2 complex agonism | AID 588473 | hit rate 0.46% among 350,000 | activation, % at 13.2 µM | HEK293 CRF-R2/CRF-BP, calcium dye fluorescence (FLIPR); percent of saturating CRF peptide response;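 active means activation of at least 50%, plus an integration ratio under a set limit after plate pattern correction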;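 further: plate controls were neutral control wells without compound for no effect and CRF at EC100 for full effect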
# OXTR ag: human OXTR agonism; P30559; CHO-OTR cells, Fluo-8 calcium fluorescence; normalized: DMSO 0%, oxytocin 100%; activation, % at 3 µM; hit rate 0.32% among 320,000; AID 2435;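 active means activation above the mean of all tested compounds plus 3 SD, cutoff set per screening run, cut at about 20% in these data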;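 further: peak over basal fluorescence ratio from a 100 s FLIPR kinetic read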
# Target sequence (P30559 whole entry, looked up): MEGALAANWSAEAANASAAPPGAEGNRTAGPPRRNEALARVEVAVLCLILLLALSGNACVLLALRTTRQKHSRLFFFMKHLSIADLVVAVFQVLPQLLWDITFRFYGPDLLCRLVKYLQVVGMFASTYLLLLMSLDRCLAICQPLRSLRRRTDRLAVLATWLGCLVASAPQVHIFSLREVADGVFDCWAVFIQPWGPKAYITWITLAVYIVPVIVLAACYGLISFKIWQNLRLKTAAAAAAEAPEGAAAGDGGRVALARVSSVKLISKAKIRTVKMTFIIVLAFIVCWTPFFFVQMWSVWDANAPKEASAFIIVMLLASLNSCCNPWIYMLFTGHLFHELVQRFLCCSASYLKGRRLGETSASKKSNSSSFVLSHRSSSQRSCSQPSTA
# OXTR potentiate: potentiates the human oxytocin receptor response; AID 2445; CHO-OTR cells, Fluo-8 calcium fluorescence, potentiator mode; 0% = oxytocin EC15, 100% = EC100; activation, % at 3 µM; hit rate 0.061% among 320,000;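 active means activation above that plate's cutoff, the mean activation of tested compounds plus 3 SD, cut at about 6.6% in these data, passing the limit was not always enough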;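 further: 100% uses oxytocin at 75 nM as the full agonist control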
#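 Material: CHO-OTR cells, human receptor; compound dosing: single dose, 3.0 µM nominal final compound concentration; schedule: 6 min compound pre-incubation at room temperature, 100 s kinetic read; measured by: kinetic Fluo-8 calcium fluorescence; read-out basis: % activation vs EC15 and EC100 oxytocin; controls: EC15 oxytocin alone as 0%, 75 nM oxytocin as 100%; replicates: singlicate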
# V1R ag counter: V1a receptor agonism, counter-screen for OXTR agonists | P37288 | CHO-V1R cells, Fluo-8 calcium fluorescence, agonist mode; 0% DMSO, 100% 3 nM vasopressin | activation, % at 3 µM | hit rate 0.25% among 320,000;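 active means activation above the mean activation of all tested compounds plus 3 SD, per screening run, cut at about 20% in these data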;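 further: signal is peak over basal fluorescence ratio across a 100 second FLIPR read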
# Numbers without * were called inactive; nt = not tested or not shown. Most compounds without a hit are left out; they make up all but 0.85% or so of the library.
SMILES,TRPN1 ag,TRPML3 agonist,CRFBP-R2 agonist,OXTR ag,OXTR potentiate,V1R ag counter
Cc1ccc(C(=O)NNC(=S)NC(=O)c2ccc(Cl)cc2Cl)cc1,70*,43*,156*,101*,-14,117*
Cc1cccc(C)c1NC(=O)COC(=O)c1c2c(nc3ccccc13)/C(=C\c1ccc3c(c1)OCO3)CCC2,135*,40*,95*,52*,-5,51*
COc1ccc2c(CCNC(N)=S)c[nH]c2c1,2,0,1,0,1,0
Cc1cc(NC(=O)CSc2nccn2-c2cccc(Cl)c2)no1,nt,nt,-1,0,1,1
CC(C)(C)c1ccc(C(=O)NCCC(=O)Nc2ccc3c(c2)OCCO3)cc1,nt,nt,-1,nt,nt,nt
COc1ccc(Cc2nnc(NC(=O)Nc3ccccc3)s2)cc1OC,nt,nt,-1,1,-16,6
CCOC(=O)C1=C(O)c2ccccc2C(=O)/C1=C\c1ccc(C)cc1,2,1,111*,2,-7,4
COc1cccc(N=C2NC(=O)/C(=C/c3cc([N+](=O)[O-])ccc3O)S2)c1,nt,nt,38,4,-8,7
CCCCNc1ccc2c3c(cccc13)C(=O)N(CCCC)C2=O,283*,154*,194*,nt,nt,nt
COc1cc(-c2noc(C)c2-c2ccc(N(C)C)nc2)cc(OC)c1OC,nt,nt,53*,36*,-18,34*
CC(C)(C)c1cc(CCC(=O)NNC(=S)NC(=O)c2ccccc2)cc(C(C)(C)C)c1O,0,0,158*,58*,-19,31*
CNc1nc(N(C)C)nc(N(C)C)n1,1,0,72*,-1,0,0
Cc1occc1C(=O)NNC(=S)NC(=O)COc1ccc(Cl)cc1Cl,nt,nt,230*,0,3,1
Cc1cc(C)c(S(=O)(=O)c2ccccc2C)c(SCC(C)C)n1,0,1,-1,-1,-13,0
COc1ccc(C(=O)NNC(=S)NC(=O)c2cccnc2)cc1,0,-1,-1,1,-16,0
Cc1ccc(CN2CCC[C@]3(N[C@H](c4ccc(C(F)(F)F)cc4)[C@@H]4C(=O)N(Cc5ccccc5)C(=O)[C@@H]43)C2=O)cc1,nt,nt,5,nt,nt,nt
O=C(COc1ccccc1Cl)N1CCNC1=O,nt,nt,-2,nt,nt,nt
CCN(CC)C(=O)C1=C(C)N(Cc2ccc(C(C)(C)C)cc2)C(=O)C(CC(=O)NC(c2ccccc2)c2ccccc2)C1 (configuration not stated),nt,nt,-1,nt,nt,nt
Cc1cc(C)c(O)c(CN(C)Cc2cc(Cl)cc(Cl)c2O)c1,nt,nt,1,nt,nt,nt
CCCCCCc1cc2cc(S(=O)(=O)c3ccc(F)cc3)c(=O)oc2cc1O,0,1,54*,12,-13,12
COC(=O)c1ccc2c(c1)C(=O)/C(=C/c1ccc(O)cc1)O2,3,1,77*,16,-8,9
CC(=O)c1cc(NC(=O)c2ccc(Cl)cc2)c(=O)oc1/C=C/N(C)C,3,1,79*,9,-4,5
CCc1ccc(N/C(=N/c2nc(C)cc(C)n2)NC(C)=O)cc1,nt,nt,-1,-3,-3,-1
CCCN1CCN(C(=O)c2oc3c(Cl)cccc3c2C)CC1,nt,nt,-1,1,-1,4
COc1ccc([C@H]2CN(c3ccc(OC)cc3)C(=O)[C@@H]2CC(=O)Nc2ccc(Br)cc2)cc1,nt,nt,0,nt,nt,nt
CN1CCN(C2Cc3ccccc3Sc3ccc(Cl)cc32)CC1 (configuration not stated),nt,nt,-2,9,-4,4
Clc1ccc(NN(Cc2ccncc2)c2ccc(Cl)cc2)cc1,nt,nt,51*,nt,nt,nt
COc1ccccc1CNc1ccc(Br)cn1,nt,nt,-2,-2,-16,-1
